Reference: ChEMBL document CHEMBL3526114, “Histone deacetylase inhibitors increase human arylamine N-acetyltransferase-1 expression in human tumor cells” (Drug Metab Dispos, 2011)

Assays:
[1] = test system: HeLa; experiment: Increase in NATa promoter activity in human HeLa cells at 0.5 uM after 24 hrs by qPCR method; type: ADME, cell-based
[2] = test system: HeLa; experiment: Induction of NATb Sp1 site in human HeLa cells at 0.5 uM after 24 hrs by luciferase reporter gene assay; type: cell-based
[3] = test system: HeLa; experiment: Induction of acetylated histone H4 recruitment to NATb promoter in human HeLa cells at 0.5 uM after 6 hrs by ChIP assay
[4] = test system: HeLa; experiment: Increase in NATb promoter activity in human HeLa cells at 0.5 uM after 24 hrs by qPCR method; type: ADME, cell-based
How it was run: (§1)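 After 24 hr with 0.5 μM TSA or vehicle, HeLa NATb-derived NAT1 transcript quantified by qPCR. Cycling: 95°C 10 min, then 40 cycles (NATb) or 30 (β-actin) of 95°C 15 s, 50°C 20 s, 72°C. Single product checked by melt curve and gel. Normalised to β-actin; fold change by ΔΔCT. Mean ± SEM, n = 6; t-test.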

[5] = test system: HeLa; experiment: Induction of Sp1 recruitment to NATb promoter in human HeLa cells nuclear extracts at 0.5 uM after 24 hrs by EMSA method; type: cell-based
How it was run: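 Nuclear extracts from HeLa treated with 0.5 µM TSA or vehicle. 2 µg extract incubated with 1 × 10⁵ d.p.m. ³²P probe spanning the NATb Sp1 site, 30 min at room temperature, in binding buffer pH 7.9 with poly[d(I-C)]. Competition used 100-fold excess unlabelled wild-type or mutant probe; supershift used 2 µg Sp1 antibody. Run on 5% native PAGE at 4°C; phosphorimaging.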

[6] = test system: NATb promoter of NAT1; experiment: Induction of Sp1 recruitment to NATb promoter in human HeLa cells at 0.5 uM after 24 hrs by luciferase reporter gene assay; type: cell-based; conditions: read-out: FC
[7] = test system: NAT1 mRNA; experiment: Increase in NAT1 mRNA expression in human HeLa cells at 0.5 uM after 24 hrs by qPCR method; type: ADME, cell-based; conditions: read-out: FC; how it was run: as §1
[8] = target: T1, NAT1 (arylamine N-acetyltransferase 1) (Homo sapiens, UniProt P18440); experiment: Increase in NAT1 enzyme activity in 40% confluent human HeLa cells at 0.5 uM using p-aminobenzoic acid substrate after 24 hrs by HPLC method relative to untreated control; type: ADME, cell-based; conditions: probe p-aminobenzoic acid, read-out: FC
T1 sequence (P18440 whole entry): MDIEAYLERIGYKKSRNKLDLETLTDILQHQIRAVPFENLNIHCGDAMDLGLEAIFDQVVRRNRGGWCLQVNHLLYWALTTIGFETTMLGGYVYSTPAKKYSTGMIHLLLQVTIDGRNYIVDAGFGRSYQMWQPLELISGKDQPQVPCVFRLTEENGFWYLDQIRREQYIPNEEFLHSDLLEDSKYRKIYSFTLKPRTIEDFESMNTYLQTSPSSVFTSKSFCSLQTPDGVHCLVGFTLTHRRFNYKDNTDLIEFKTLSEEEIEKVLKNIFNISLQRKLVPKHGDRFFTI
How it was run: (§2)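 HeLa seeded at 2 × 10⁵, 4 × 10⁵ or 6 × 10⁵ cells/well in 6-well plates (40, 80, 100% confluence at treatment). Treated with 0.5 μM TSA or vehicle for 24 hr. Sonicated lysates in 20 mM Tris pH 7.4, 1 mM EDTA, 1 mM DTT. NAT1 activity measured by HPLC with p-aminobenzoic acid substrate. Mean ± SEM, n = 3; Student's t-test versus vehicle.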

[9] = target: T1, NAT1 (arylamine N-acetyltransferase 1); experiment: Increase in NAT1 enzyme activity in 100% confluent human HeLa cells at 0.5 uM using p-aminobenzoic acid substrate after 24 hrs by HPLC method relative to untreated control; type: ADME, cell-based; conditions: probe p-aminobenzoic acid, read-out: FC; how it was run: as §2
[10] = test system: NATb promoter of NAT1; experiment: Induction of Sp1 (GC>TA) mutant recruitment to NATb promoter in human HeLa cells at 0.5 uM after 24 hrs by luciferase reporter gene assay; type: cell-based; conditions: read-out: FC
[11] = target: T1, NAT1 (arylamine N-acetyltransferase 1); experiment: Increase in NAT1 enzyme activity in human HeLa cells at 0.5 uM using p-aminobenzoic acid substrate after 24 hrs by HPLC method relative to untreated control; type: ADME, cell-based; conditions: probe p-aminobenzoic acid, read-out: FC
How it was run: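 HeLa cultured in RPMI 1640 with 5% FBS and treated with 0.5 μM TSA or DMSO vehicle for 24 hr at 37°C. Cells washed with PBS and sonicated in 20 mM Tris pH 7.4, 1 mM EDTA, 1 mM DTT. Lysates assayed at once for NAT1 activity by HPLC with p-aminobenzoic acid substrate. Mean ± SEM, n = 3.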

[12] = test system: HeLa; experiment: Effect on NAT1 mRNA stability in human HeLa cells assessed as slope of mRNA decay curve at 0.5 uM after 24 hrs in presence of transcription inhibitor actinomycin D by qPCR method (reference value: -0.78 +/- 0.09/hr)
[13] = test system: HeLa; experiment: Induction of Sp1 recruitment to NATb promoter in human HeLa cells at 0.5 uM after 6 hrs by ChIP assay
[14] = test system: NATb promoter of NAT1; experiment: Induction of NATb 3657 bp fragment upstream of exon 4 in human HeLa cells at 0.5 uM after 24 hrs by luciferase reporter gene assay; type: cell-based; conditions: read-out: FC
How it was run: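 HeLa seeded at 1.5 × 10⁵ cells/well and left overnight, then transfected (Lipofectamine 2000) with 1 µg of a deletion series of NATb promoter–firefly luciferase constructs (length = bp upstream of exon 4). After 4 hr, 0.5 µM TSA or DMSO for 24 hr; passive lysis buffer; luciferase read-out. Mean ± SEM, n = 3; t-test.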

fold induction at 24 h, 0.5 µM [6]: 45
fold induction at 24 h, 0.5 µM [7]: 25
fold induction at 24 h, 0.5 µM [8]: 4.1
fold induction at 24 h, 0.5 µM [9]: < 1.5
fold induction at 24 h, 0.5 µM [10]: < 5
fold induction at 24 h, 0.5 µM [11]: 3.2
Activity [12]: -0.46 h⁻¹
fold induction at 24 h, 0.5 µM [14]: 18
Compound: CC(/C=C/C(=O)NO)=C\[C@@H](C)C(=O)c1ccc(N(C)C)cc1 [TRICHOSTATIN]
Activity [1]: Non-toxic
Activity [2]: Toxic
Activity [3]: Toxic
Activity [4]: Toxic
Activity [5]: Toxic
Activity [13]: Toxic
